For series [1], the system named is Candida albicans. As to the kind of experiment: Antifungal activity against Candida albicans WTBF-50 by microbroth dilution method. In kind it is functional. An outline of the steps: (§1)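 CLSI microbroth dilution in RPMI 1640 with L-glutamine. MIC values are geometric means of three independent assays.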
(Dilution methods test growth across graded concentrations, often in twofold steps.)

Series [2] relates to Pichia kudriavzevii. As to the kind of experiment: Antifungal activity against Candida krusei WTBF-51 by microbroth dilution method. It counts as functional.
Series [3] has as its system Nakaseomyces glabratus. As to the kind of experiment: Antifungal activity against Candida glabrata ATCC 90030 WTBF-86 by microbroth dilution method. It counts as functional. An outline of the steps:
as §1

Series [4] has as its system Candida parapsilosis. The series is described as follows: Antifungal activity against Candida parapsilosis ATCC 90018 WTBF-88 by microbroth dilution method. Conditions: Lodderomyces parapsilosis. In kind it is functional. The essentials:
as §1

Series [5] has as its system Cryptococcus neoformans. As to the kind of experiment: Antifungal activity against Cryptococcus neoformans Cn18 (Serotype C) WTBF-106 by microbroth dilution method. In kind it is functional. The essentials:
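Microbroth dilution per the CLSI protocol, run in Sabouraud Dextrose Broth in place of RPMI. MIC values are geometric means of three independent assays.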

The subject of series [6] is HeLa. As to the kind of experiment: Cytotoxicity against human HeLa cells assessed as cell viability after 72 hrs by MTS assay. It counts as cell-based. (Tetrazolium assays rely on reduction of a dye to a coloured formazan, in cell work by metabolically active cells.)
The nature of series [7]: Metabolic stability in liver microsomes (unknown origin). It counts as ADME. Background: Liver microsomes are vesicles of endoplasmic reticulum, rich in cytochrome P450 enzymes.

Values after ≈ are worked out from the molar mass of the structure shown.

These results are taken from ChEMBL document CHEMBL3600321, “Synthesis and antifungal evaluation of head-to-head and head-to-tail bisamidine compounds” (Bioorg Med Chem, 2015).

By MIC is commonly meant the smallest concentration in the dilution series that meets the test's criterion for growth inhibition. Usually CC50 stands for the concentration that lowers cell viability or growth by half.

`c1cc2cc(CCCc3cc4ccc(C5=NCCCN5)cc4[nH]3)[nH]c2cc1C1=NCCCN1`: the MIC in series [1] is 22.6 µg/mL (≈ 51.6 µM); in series [2], 32 µg/mL (≈ 73 µM); in series [3], 12.7 µg/mL (≈ 29 µM); in series [4], 32 µg/mL (≈ 73 µM); in series [5], 16 µg/mL (≈ 36.5 µM). Further, the half-maximal cytotoxic concentration (CC50) in series [6] amounted to 80.3 µg/mL (≈ 183 µM). Moreover, the Stability result in series [7] is reported as “Stable”.
Turning to `CC(=O)O.c1cc2cc(-c3ccc4cc(C5=NCCCN5)[nH]c4c3)oc2cc1C1=NCCCN1`, the MIC in series [1] amounted to 4 µg/mL; in series [2] it was 25.4 µg/mL; in series [3], 2.52 µg/mL; in series [4], 2 µg/mL; in series [5], 1 µg/mL. Moreover, the half-maximal cytotoxic concentration (CC50) in series [6] is 40.5 µg/mL. Besides, in series [7], the Stability entry is listed as “Stable”.
Turning to `CC(=O)O.c1cc2cc(-c3ccc(-c4ccc5nc(C6=NCCCN6)cn5c4)cc3)oc2cc1C1=NCCCN1`, the minimal inhibitory concentration (MIC) was 4 µg/mL in series [1]; 8 µg/mL in series [2]; 1 µg/mL in series [3]; 0.79 µg/mL in series [4]; 1 µg/mL in series [5]. Also, the CC50 in series [6] was found to be 20.7 µg/mL. Further, in series [7], the Stability result is “Stable”.
As to `c1cc2cc(CCCCc3cc4ccc(C5=NCCCN5)cc4[nH]3)[nH]c2cc1C1=NCCCN1`, the minimal inhibitory concentration (MIC) is at least 32 µg/mL in series [1]; at least 32 µg/mL in series [2]; 1 µg/mL (≈ 2.21 µM) in series [3]; at least 32 µg/mL in series [4]; 1.59 µg/mL (≈ 3.51 µM) in series [5]. Further, in series [6], the CC50 is 14.7 µg/mL (≈ 32.5 µM). Further, the Stability entry in series [7] was “Stable”.
For the compound `CC(=O)O.c1cc2cc(-c3ccc(-c4cc5ccc(C6=NCCCN6)cc5o4)cc3)[nH]c2cc1C1=NCCCN1`, the MIC in series [1] was determined as 0.5 µg/mL; in series [2], 1 µg/mL; in series [3] it was 0.16 µg/mL; in series [4], 0.25 µg/mL; in series [5] it was 0.25 µg/mL. The 50% cytotoxic concentration (CC50) in series [6] was determined as 4.7 µg/mL. Moreover, the Stability entry in series [7] is “Stable”.
Take `CC(=O)O.c1cc2cc(-c3ccc4cc(C5=NCCCN5)[nH]c4c3)sc2cc1C1=NCCCN1`: the MIC turned out to be 3.17 µg/mL in series [1]; 16 µg/mL in series [2]; 5.04 µg/mL in series [3]; 2 µg/mL in series [4]; 4 µg/mL in series [5]. Also, the CC50 in series [6] stood at 27.5 µg/mL. The Stability result in series [7] is “Stable”.
On to `CC1CNC(c2ccc3cc(-c4ccc(-c5cc6ccc(C7=NC(C)CN7)cc6[nH]5)cc4)[nH]c3c2)=N1.O=C(O)C(F)(F)F` (stereo not drawn), for which the MIC in series [1] came to 0.79 µg/mL; in series [2] it was 0.79 µg/mL; in series [3], 0.25 µg/mL; in series [4] it was 0.4 µg/mL; in series [5], 0.25 µg/mL. Also, in series [6], the CC50 was 66.5 µg/mL. Also, the Stability result in series [7] is on record as “Stable”.
Consider `O=C(O)C(F)(F)F.c1cc2cc(-c3ccc(-c4cn5cc(C6=NCCCN6)ccc5n4)cc3)[nH]c2cc1C1=NCCCN1`, for which the MIC in series [1] was 0.63 µg/mL; in series [2], 4 µg/mL; in series [3], 0.25 µg/mL; in series [4], 0.25 µg/mL; in series [5], 3.13 µg/mL. Moreover, in series [6], the CC50 was found to be 19.7 µg/mL. The Stability result in series [7] is “Stable”.
Consider `N=C(NCCO)c1ccc2cc(-c3ccc(-c4cc5ccc(C(=N)NCCO)cc5[nH]4)cc3)[nH]c2c1.O=C(O)C(F)(F)F`, for which the MIC in series [1] came out at 0.25 µg/mL; in series [2], 1.59 µg/mL; in series [3] it was 0.13 µg/mL; in series [4], 0.25 µg/mL; in series [5], 1.97 µg/mL. Also, the CC50 in series [6] turned out to be 14 µg/mL. For the same compound, in series [7], the Stability entry is on record as “Stable”.
Take `CC(=O)O.c1cc2cc(-c3ccc(-c4ccc5nc(C6=NCCCN6)cn5c4)cc3)[nH]c2cc1C1=NCCCN1`: the minimum inhibitory concentration (MIC) came to 0.5 µg/mL in series [1]; 0.5 µg/mL in series [2]; 0.13 µg/mL in series [3]; 0.5 µg/mL in series [4]; 2 µg/mL in series [5]. In series [6], the CC50 was found to be 34.6 µg/mL. The Stability result in series [7] is reported as “Stable”.
With `O=C(O)C(F)(F)F.OC1CN=C(c2ccc3cc(-c4ccc(-c5cc6ccc(C7=NCC(O)CN7)cc6[nH]5)cc4)[nH]c3c2)NC1` (stereo not drawn), the MIC worked out at 0.5 µg/mL in series [1]; 12.7 µg/mL in series [2]; 0.16 µg/mL in series [3]; 0.31 µg/mL in series [4]; 0.06 µg/mL in series [5]. Also, the CC50 in series [6] is above 80 µg/mL. The Stability entry in series [7] is listed as “Stable”.
Turning to `CC(=O)O.c1cc2cc(-c3cnc(-c4cc5ccc(C6=NCCCN6)cc5[nH]4)nc3)[nH]c2cc1C1=NCCCN1`, the MIC in series [1] was 0.31 µg/mL; in series [2], 0.25 µg/mL; in series [3], at most 0.03 µg/mL; in series [4], 0.13 µg/mL; in series [5], 1.24 µg/mL. Moreover, the CC50 in series [6] is 25.5 µg/mL. For the same compound, the Stability entry in series [7] is on record as “Stable”.
Consider `CC(=O)O.c1cc2cc(-c3ccc4cc(C5=NCCCN5)oc4c3)[nH]c2cc1C1=NCCCN1`, for which the MIC in series [1] was determined as 0.31 µg/mL; in series [2], 4 µg/mL; in series [3] it was 0.13 µg/mL; in series [4] it was 0.5 µg/mL; in series [5], 0.5 µg/mL. In addition, the 50% cytotoxic concentration (CC50) in series [6] turned out to be 17.1 µg/mL. Moreover, the Stability entry in series [7] is on record as “Stable”.
Turning to `CN1CCCN=C1c1ccc2cc(-c3ccc(-c4cc5ccc(C6=NCCCN6C)cc5[nH]4)cc3)[nH]c2c1`, the MIC was determined as 1.59 µg/mL (≈ 3.18 µM) in series [1]; 4 µg/mL (≈ 7.99 µM) in series [2]; 1.26 µg/mL (≈ 2.52 µM) in series [3]; 1 µg/mL (≈ 2 µM) in series [4]; 1.97 µg/mL (≈ 3.93 µM) in series [5]. Moreover, the CC50 in series [6] was determined as 4.7 µg/mL (≈ 9.39 µM). The Stability result in series [7] was “Stable”.
As for `Clc1c(-c2ccc(-c3[nH]c4cc(C5=NCCCN5)ccc4c3Cl)cc2)[nH]c2cc(C3=NCCCN3)ccc12.O=C(O)C(F)(F)F`, the MIC was 0.4 µg/mL in series [1]; 0.25 µg/mL in series [2]; 0.25 µg/mL in series [3]; 0.25 µg/mL in series [4]; 0.78 µg/mL in series [5]. In series [6], the CC50 was determined as 0.65 µg/mL. Further, the Stability result in series [7] was “Stable”.
`CC(=O)O.c1cc2cc(-c3ccc4nc(C5=NCCCN5)cn4c3)[nH]c2cc1C1=NCCCN1`: the MIC was 1 µg/mL in series [1]; 1.26 µg/mL in series [2]; 0.16 µg/mL in series [3]; 1 µg/mL in series [4]; 6.25 µg/mL in series [5]. For the same compound, the CC50 in series [6] came out at 91.9 µg/mL. The Stability result in series [7] is reported as “Stable”.
Take `CC(=O)O.c1cn2cc(-c3ccc(-c4ccc5cc(C6=NCCCN6)[nH]c5c4)cc3)nc2cc1C1=NCCCN1`: the MIC in series [1] was determined as 16 µg/mL; in series [2] it was 16 µg/mL; in series [3] it was 32 µg/mL; in series [4] it was 8 µg/mL; in series [5] it was 1 µg/mL. Also, the CC50 in series [6] was determined as 20.7 µg/mL. Besides, in series [7], the Stability entry is “Stable”.
In the case of `CC(=O)O.c1cn2cc(-c3ccc(-c4ccc5cc(C6=NCCCN6)oc5c4)cc3)nc2cc1C1=NCCCN1`, the MIC in series [1] stood at 8 µg/mL; in series [2] it was 8 µg/mL; in series [3], 1.59 µg/mL; in series [4], 2.52 µg/mL; in series [5] it was 3.94 µg/mL. In series [6], the CC50 is 32.5 µg/mL. In addition, in series [7], the Stability result is “Stable”.
As to `Brc1c(-c2ccc(-c3[nH]c4cc(C5=NCCCN5)ccc4c3Br)cc2)[nH]c2cc(C3=NCCCN3)ccc12.O=C(O)C(F)(F)F`, the minimal inhibitory concentration (MIC) stood at 0.63 µg/mL in series [1]; 0.5 µg/mL in series [2]; 0.5 µg/mL in series [3]; 0.5 µg/mL in series [4]; 0.78 µg/mL in series [5]. Further, the CC50 in series [6] amounted to 0.5 µg/mL. Further, the Stability result in series [7] was “Stable”.
